Experimental data as given in ChEMBL document CHEMBL5346929, “Designed switch from covalent to non-covalent inhibitors of carboxylesterase Notum activity” (Eur J Med Chem, 2023).

How the values were obtained:
[1] = biological target: T1, Palmitoleoyl-protein carboxylesterase NOTUM (Homo sapiens, UniProt Q6P988); assay: Inhibition of human recombinant Notum (81 to T451 residues) expressed in HEK293S cells using OPTS as substrate at 10 uM incubated for 40 mins by microplate reader analysis relative to control
T1 sequence (Q6P988 whole entry): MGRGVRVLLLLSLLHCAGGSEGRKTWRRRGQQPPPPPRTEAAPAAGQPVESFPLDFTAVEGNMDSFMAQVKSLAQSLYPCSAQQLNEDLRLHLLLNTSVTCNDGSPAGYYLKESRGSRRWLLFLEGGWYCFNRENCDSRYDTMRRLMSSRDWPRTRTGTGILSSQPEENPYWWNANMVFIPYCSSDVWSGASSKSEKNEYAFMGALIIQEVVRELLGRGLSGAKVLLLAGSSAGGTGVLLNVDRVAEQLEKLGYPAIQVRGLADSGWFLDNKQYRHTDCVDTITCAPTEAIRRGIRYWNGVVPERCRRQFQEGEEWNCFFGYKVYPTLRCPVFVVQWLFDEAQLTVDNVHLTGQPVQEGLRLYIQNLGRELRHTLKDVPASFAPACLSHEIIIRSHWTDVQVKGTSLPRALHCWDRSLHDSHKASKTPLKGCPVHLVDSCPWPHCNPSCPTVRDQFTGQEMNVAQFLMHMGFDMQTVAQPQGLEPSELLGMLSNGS
Method in brief: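 Biochemical assay with the Notum 81–451 C330S construct and the synthetic fluorescent substrate OPTS.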

[2] = system: liver microsomes (Mus musculus); assay: Metabolic stability in mouse liver microsome assessed as intrinsic clearance measured upto 60 mins by LC-MS/MS analysis; settings: read-out: CLH
[3] = biological target: T1, Palmitoleoyl-protein carboxylesterase NOTUM; assay: Inhibition of human recombinant Notum (81 to T451 residues) expressed in HEK293S cells using OPTS as substrate incubated for 40 mins by microplate reader analysis

| Compound | inhibition at 10 µM [1] [%] | microsomal CLint [2] [µL/min/mg] | IC50 [3] |
| --- | --- | --- | --- |
| CC(=O)n1ncc2ccccc21 | 20 |  |  |
| O=C1CCCN1c1ccccc1 | 20 |  |  |
| CC(=O)N(C)c1ccccc1C | 20 |  |  |
| CC(=O)N1CCc2cc(C#N)ccc21 | 20 |  |  |
| O=C1CCC2Cc3ccccc3N12 (racemic) |  | 74 |  |
| CC(=O)N1CCC(c2ccccc2)C1 (stereo unspecified) | < 20 |  | Not Active |
| CC(=O)n1cnc2ccccc21 | < 20 |  | Not Active |
| CCN1CCc2c(Cl)cccc21 | 20 |  |  |
| CC(=O)N1CCS(=O)(=O)c2ccccc21 | 20 |  |  |
